Rows were chosen to be rich in hits. Some 2.9% of all compounds tested hit in one or more screens of this group.
Vif inh – blocks HIV Vif function; 340,000 compounds, 0.35% hits; HEK293T cells, Vif self-association by quenched fluorescence, imaging, 24 h; inhibition, % at 7.49 µM; in the data active means inhibition above about 50%, passing the limit was not always enough; inconclusive means no clear call, values can overlap the other calls; inactive means below about 31%
PGC1a acetyl inh – modulators of PGC1a acetylation. 350,000 compounds, 0.17% hits. inhibition, % at 15.6 µM. U2OS PGC1a acetylation, AlphaScreen anti-acetyl-lysine; with virally co-expressed GCN5 acetyltransferase;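 active means every replicate shows inhibition of at least 40%; inconclusive means mean inhibition at least 40% but some replicate below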
rRNA inh HTS – inhibitors of bacterial rRNA selective over humanized ribosomes; E. coli WT GFP vs humanized-ribosome RFP mutants, fluorescence, 24 h; active compounds read low; DMSO median 0, no signal -100; GFP signal change (wild-type ribosome), % (concentration not given with the values); 350,000 compounds, 1.6% hits; AID 720706;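 active means significant combined selectivity score with lowered wild-type GFP, culture density cut under 30%, mutant RFP and density less affected; inactive means any of these conditions unmet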
Cneo AK release – causes C. neoformans cell lysis | AID 651654 | adenylate kinase release luminescence, 4 h; normalised: neutral wells 0, clomiphene wells 100 | lysis activity, % at 15 µM | 360,000 compounds, 0.2% hits;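 active means mean lysis activity across replicates of at least 80%, whatever share of replicates individually reach that level; inactive means mean lysis activity below 80%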
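Test system: log-phase Cryptococcus neoformans yeast cells; Quantity: yeast cell density of 5 × 10^6 cells/mL; Buffer or medium: YPD; Doses: single compound concentration per well; Timing: 4 h at 37 °C static, read 1 h later; Measured by: AK luminescence; Read-out basis: lysis from increased AK signal; Control set: Clomiphene as positive control.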
PglD inh – blocks C. jejuni PglD acetyltransferase activity; 360,000 compounds, 0.098% hits; inhibition, % at 12.5 µM; purified PglD enzyme, DTNB colorimetric CoA detection; AID 602405; in the data active means inhibition above about 16%, passing the limit was not always enough; inconclusive means no clear call, values can overlap the other calls
FGF22 binding – binders of recombinant human FGF22 by thermal shift. Q9HCT0. SYPRO orange fluorescence; percent of sucrose octasulfate shift, DMSO zero. activity (Tm shift, normalised), % at 9.99 µM. 340,000 compounds, 1.5% hits;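 active means mean Tm shift, scaled 0 neutral to 100 positive control, at about 1.3% or above, every replicate too, limit read from the data; inconclusive means no clear call, values can overlap the other calls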
Target sequence (Q9HCT0 whole entry, looked up): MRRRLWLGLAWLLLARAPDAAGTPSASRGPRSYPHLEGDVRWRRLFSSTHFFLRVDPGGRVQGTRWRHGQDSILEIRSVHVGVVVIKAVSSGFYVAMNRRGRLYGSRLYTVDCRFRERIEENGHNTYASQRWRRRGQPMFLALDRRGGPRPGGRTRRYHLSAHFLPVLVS
PglD confirm – confirmation of Campylobacter jejuni PglD acetyltransferase inhibitors; shares compounds with PglD inh; inhibition, % at 20 µM; Purified C. jejuni PglD, DTNB absorbance 412 nm; 320 tested, under 10 active;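 active means mean inhibition across replicates of at least 20% with every single replicate also at 20% or more; inconclusive means mean inhibition at least 20% but some replicate falls below 20%; inactive means mean inhibition under 20% and not all replicates reach it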;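 further: initial rate of CoA release by acetyl transfer from AcCoA to the UDP-4-amino sugar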
A number is an active result.

For Cc1noc(C)c1C(c1ccccc1)S(=O)(=O)c1ccccc1 (stereo not given) the results were Vif inh inactive, PGC1a acetyl inh inactive, Cneo AK release inactive and PglD inh inactive.
CC1Oc2ccccc2N(CC(=O)N2CCCCC2)C1=O (stereo not given) was read as Vif inh inactive, PGC1a acetyl inh inactive, rRNA inh HTS inactive, Cneo AK release inactive, PglD inh 24.6, FGF22 binding inactive and PglD confirm inconclusive.
`COc1ccc(NS(=O)(=O)c2cc(OC)ccc2OC)cc1` gave Vif inh inactive, PGC1a acetyl inh inactive, rRNA inh HTS inactive, Cneo AK release inactive, PglD inh inactive and FGF22 binding inactive.
`CSCC[C@H](NC(=O)COc1cc2c(c3oc(=O)c(C)c(C)c13)CCC(C)(C)O2)C(=O)O` gave Vif inh inactive, PGC1a acetyl inh inactive, rRNA inh HTS inactive, Cneo AK release inactive, PglD inh 27.1, FGF22 binding inactive and PglD confirm inactive.
`CN(C)C(=O)c1cccc(-c2ccc3c(c2)[C@H]2[C@H](CCN2C(=O)Cc2ccccc2)[C@@H](CO)N3)c1` gave PGC1a acetyl inh inactive, rRNA inh HTS inactive, Cneo AK release inactive, PglD inh inactive and FGF22 binding inactive.
For CCn1c(=O)cc(SCC(=O)N2CCN(c3ccccc3OC)CC2)c2ccccc21 the results were Vif inh inactive, PGC1a acetyl inh inactive, Cneo AK release inactive, PglD inh 32.9 and PglD confirm inconclusive.
Screening CCSC1=NCN(CCCC(=O)O)CN1 returned Vif inh inactive, PGC1a acetyl inh inactive, Cneo AK release inactive, PglD inh 20.3 and PglD confirm inactive.
`CC(=O)c1cn(Cc2ccccc2)c(=O)[nH]c1=O` gave Vif inh inactive, PGC1a acetyl inh inactive, rRNA inh HTS inactive and FGF22 binding 43.
O=C(c1cccnc1)N1CCCCN2[C@H](CO)[C@@H](c3ccc(C#Cc4ccccc4)cc3)[C@H]2C1 was read as PGC1a acetyl inh inactive, Cneo AK release inactive, PglD inh inactive and FGF22 binding inactive.
For COCC(=O)NCCNc1nc2ccc(C)cc2cc1C the results were Vif inh inactive, PGC1a acetyl inh inactive, Cneo AK release inactive, PglD inh 41.4 and PglD confirm inactive.
`COc1ccc(S(=O)(=O)N2CCCCC2)cc1NC(=S)Nc1ccccc1` gave Vif inh inactive, PGC1a acetyl inh inactive, Cneo AK release inactive, PglD inh 22.8 and PglD confirm inactive.
`COc1ccc(OCC(=O)Nc2ccc3c(c2)nc(CN2CCCC2)n3C)cc1` gave Vif inh inactive, PGC1a acetyl inh inactive, Cneo AK release inactive and PglD inh inactive.
Screening CCOC(=O)c1ccc(NC(=S)N2CCC(O)CC2)cc1 returned Vif inh inactive, PGC1a acetyl inh inactive, rRNA inh HTS inactive, Cneo AK release inactive, PglD inh 24.0, FGF22 binding inactive and PglD confirm inactive.
For CCOC(=O)C1CCN(S(=O)(=O)c2ccc3c(c2)CC(=O)N3C)CC1 the results were Vif inh inactive, PGC1a acetyl inh inactive, rRNA inh HTS inactive, Cneo AK release inactive, PglD inh 41.1, FGF22 binding inactive and PglD confirm inactive.
For Cc1ccc(C(=O)N/C(=C\c2ccc(Br)cc2)c2nc(=S)[nH][nH]2)cc1 the results were Vif inh inactive, PGC1a acetyl inh inactive, rRNA inh HTS -25, Cneo AK release inactive, PglD inh inactive and FGF22 binding inactive.
COc1cccc(C2CC(c3ccc(Cl)cc3)n3nc(N)nc3N2)c1 (stereo not given) was read as Vif inh inactive, rRNA inh HTS inactive, Cneo AK release inactive, PglD inh 26.1, FGF22 binding inactive and PglD confirm inactive.
For O=C1CSC(c2cccnc2)N1Cc1cccnc1 (stereo not given) the results were Vif inh inactive, rRNA inh HTS inactive, Cneo AK release inactive, PglD inh 23.1, FGF22 binding inactive and PglD confirm inactive.
CCOc1ccc(N(C(=O)c2cnsn2)C(C(=O)NC2CCCCC2)c2ccncc2)cc1 (stereo not given) was read as Vif inh inactive, rRNA inh HTS inactive and FGF22 binding inactive.
For CCOc1cc(C(=S)N2CCOCC2)ccc1OC(=O)c1ccc(C)cc1 the results were Vif inh inactive, PGC1a acetyl inh inactive, rRNA inh HTS inactive, Cneo AK release inactive, PglD inh 45.4, FGF22 binding inactive and PglD confirm inactive.
For CCCC/C(O)=C1\C(=O)CCCC1=NCCc1c(C)[nH]c2ccc(OC)cc12 the results were Vif inh inactive, PGC1a acetyl inh inactive, rRNA inh HTS -18.1, Cneo AK release inactive, PglD inh 20.5, FGF22 binding inactive and PglD confirm inactive.
For Cc1cc(C)c(C(=O)Nc2cccc(F)c2)c(Cl)n1 the results were Vif inh inactive, rRNA inh HTS inactive and FGF22 binding 43.
CC1=C(C(=O)OCc2ccccc2)C(/C=C/c2ccccc2)NC(=S)N1 (stereo not given) was read as Vif inh inactive, PGC1a acetyl inh inactive, Cneo AK release inactive, PglD inh 21.3 and PglD confirm inactive.
For Cc1ccc(NCc2nnc(SCC(N)=O)o2)c(C)c1 the results were Vif inh inactive, rRNA inh HTS inactive and FGF22 binding inactive.
CCNC(=O)N1CCN(c2ccc(N3CCN(Cc4ccccc4)[C@@H](C)C3)c(C)c2)[C@@H](C)C1 was read as rRNA inh HTS inactive and FGF22 binding inactive.
For CCn1c(SCC(=O)Nc2nccs2)nnc1C1CC1 the results were Vif inh inactive, PGC1a acetyl inh inactive, rRNA inh HTS inactive, Cneo AK release inactive, PglD inh inactive and FGF22 binding inactive.
COc1ccc(Nc2nc(N)nc(CSc3nnc(N)s3)n2)cc1 was read as Vif inh inactive, PGC1a acetyl inh inactive, Cneo AK release inactive and PglD inh inactive.
Screening CCC(=O)c1ccc(OCc2ccc(C#N)cc2)cc1 returned Vif inh inactive, PGC1a acetyl inh inactive, rRNA inh HTS inactive and FGF22 binding inactive.
CC(C)(C)c1ccc(-c2nnc3sc(-c4ccncc4)nn23)cc1 was read as PGC1a acetyl inh inactive, Cneo AK release inactive, PglD inh 23.9 and PglD confirm inactive.
`C[C@@H]1CN([C@@H](C)CO)C(=O)c2cc(NS(=O)(=O)c3ccccc3)ccc2O[C@@H](C)CCCCO[C@@H]1CN(C)S(=O)(=O)c1cn(C)cn1` gave PGC1a acetyl inh inactive, rRNA inh HTS inactive, Cneo AK release inactive, PglD inh inactive and FGF22 binding inactive.
